# Only a selection was taken, and hits are over-represented in it overall.
# H69AR growth 86K – proliferation blockers of H69AR lung cancer cells, primary screen, cell-based, human, 86K library; AID 598, 2007; viability, % at 10 µM; H69AR lung tumor viability, ATP luminescence, 72 h; stronger effect = lower value; hit rate 6% among 85,000;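 active = viability at or below 40%; inactive = viability above 40%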;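 also: multidrug resistant small cell line overexpressing MRP-1 efflux transporter; 100% = mean luminescence of untreated control wells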
# HCT116 bCat-KO – primary screen for growth suppressors in beta-catenin knockout HCT116 cells (colon tumor, human); HCT116 beta-catenin knockout viability, CellTiter-Glo, 60 h; stronger effect = lower value; hit rate 1.5% among 140,000; viability, % at 10 µM;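 active = viability at or under a set limit, the compound median less 4 SD, cut at about 6% in these data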;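 also: 0% = Hyamine 1622 control at 20 µM and 100% = untreated cell control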
# HCT116 PTEN-null – growth suppression of PTEN-null HCT116, primary screen, cell-based, CellTiter-Glo. HCT116 PTEN-null viability, 60 h; stronger effect = lower value. viability, % at 10 µM. hit rate 1.2% among 140,000. AID 827, 2007;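 active = viability at or below a set limit, 4 SD under the median of all tested compounds, cut at about 3.7% in these data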;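 also: PTEN knockout HCT116 line with beta catenin targeted HCT116 as companion control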
# HUVEC prolif 384 – inhibitors of HUVEC proliferation, primary screen, cell-based, 384-well. CellTiter-Glo luminescence, 72 h; stronger effect = lower value. viability, % at 10 µM (by protocol). hit rate 1.1% among 86,000. AID 648, 2007;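 active = viability at or below 30%; inactive = viability above 30%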;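 also: 100% = median luminescence of DMSO-only cell control wells on each plate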
# Fibroblast inh – antiproliferative effect on LL 47 fibroblasts – human, LL 47 cells, CellTiter-Glo luminescence, primary screen. LL 47 human lung fibroblast viability, ATP luminescence; stronger effect = lower value. viability, % at 10 µM. hit rate 1.1% among 85,000;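 active = viability at or below 50% in the single dose screen; inactive = viability above 50%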;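 also: compound exposure lasted 72 h before the ATP readout; 100% = median luminescence of untreated cell-only wells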
#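 Material: Human LL 47 lung fibroblast cells | Input: 1,150 cells/well | Buffer or medium: IMEM plus 15% FBS | Compound dosing: 0.1% DMSO in all compound wells | Times: Overnight cell rest, 72 h compound treatment at 37 °C | Signal: CellTiter-Glo luminescence measuring cellular ATP | Measure: % viability versus median cells-only luminescence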
# * marks the source's active call; other numbers are inactive results; . = not tested or not shown.
SMILES,H69AR growth 86K,HCT116 bCat-KO,HCT116 PTEN-null,HUVEC prolif 384,Fibroblast inh
CCc1ccc(NC(=O)CSc2nc3cc(C(=O)OC)ccc3c(=O)n2CC2CCCO2)cc1 (stereo not drawn),3.5*,48.4,8.3,48.4,36.3*
Cc1ccc(Cl)cc1N1CCN(Cc2nc3c(c(=O)[nH]c(=O)n3C)n2CCc2ccccc2)CC1,4.3*,11.1,16.9,36.9,17.7*
CC1=CC(C)(C)N(C(=O)c2ccccc2)c2ccc(C)cc21,86.4,81.3,87.9,102.7,95.6
CCC(C(=O)Nc1cc(C(=O)Nc2cc(C)ccn2)ccc1Cl)c1ccccc1 (stereo not drawn),.,74.2,65.2,.,.
Cc1ccc(-c2cc(C(F)F)n3ncc(C(=O)N4CCN(c5cccc(C)c5C)CC4)c3n2)cc1,80.6,3.2*,7.6,81.4,100.8
Cc1cc(NCCCN2CCOCC2)n2nc(C)c(-c3ccc(F)cc3)c2n1,15.4*,69.8,66.8,73.1,80.5
CC(Sc1nnc(NC2CCCCC2)s1)C(=O)Nc1ccc2c(c1)C(=O)c1ccccc1C2=O (stereo not drawn),.,65.2,62.9,.,.
Cc1cc(C(=O)N/N=C/c2cc(Br)ccc2OC(=O)c2ccc(Br)cc2)n[nH]1,.,14.3,9.3,.,.
CCOC(=O)c1nnn(CC(=O)N2N=C(c3ccc(Cl)cc3)CC2c2ccc(OC)cc2)c1C(=O)OCC (stereo not drawn),73.7,85.6,82.9,79.8,80.9
COc1cc(-c2nnc3sc(-c4ccco4)nn23)cc(OC)c1OC,18.0*,43.7,41.2,77.3,85.6
O=[N+]([O-])c1cnccc1Nc1cccc(F)c1,86.3,97.1,94.3,85.7,92.6
C=C1c2cc(C)ccc2NC(=O)N1c1ccccc1,.,85.7,93.6,.,.
Cc1ccc(OCC(O)Cn2c(=N)n(CCN3CCCCC3)c3ccccc32)cc1 (stereo not drawn),.,2.3*,2.9*,.,.
Cc1ccc2oc3c(c(=O)c2c1)C(c1cccc(O)c1)N(c1ccccn1)C3=O (stereo not drawn),85.6,58.5,53.7,89.9,97.6
Cc1ccc2c(C)nc(Nc3nc(CSc4nnc(C)s4)cc(=O)[nH]3)nc2c1,34.6*,80.2,87.3,16.6*,45.6*
N=c1n(Cc2ccccc2)c2ccccc2n1CC(O)c1ccccc1 (stereo not drawn),38.2*,36.9,48.4,89.3,88.0
CC1CC1C(=O)Nc1nc(-c2cccs2)c(-c2cccs2)s1 (stereo not drawn),.,64.5,63.5,.,.
Cc1nn(Cc2ccccc2Cl)c(C)c1C(=O)NCCN1C(=O)S/C(=C\c2ccccc2)C1=O,.,100.8,103.2,.,.
Cc1c(CCC(C)C)c(-n2ccnc2C)n2c(nc3ccccc32)c1C#N,22.9*,71.9,73.7,105.4,99.9
COCC(C)n1c(C)cc(C(=O)COC(=O)CN=C2NS(=O)(=O)c3ccccc32)c1C (stereo not drawn),.,92.4,101.5,.,.
O=C(CCC1CCCC1)Nc1nnc(-c2ccc3c(c2)OCO3)s1,.,93.1,101.5,.,.
CCCCNC(=O)CC1Nc2ccccc2NC1=O (stereo not drawn),92.1,94.7,97.8,102.3,98.2
O=C1O/C(=C/C(=O)N2CCOCC2)c2ccccc21,85.0,92.7,93.0,85.4,94.2
CO/N=C(/CS(=O)(=O)Cc1ccccc1Cl)c1ccc(Cl)cc1Cl,.,77.6,67.7,.,.
CCN(CC)c1ccc(/C=N/Nc2nc3ccccc3[nH]2)cc1,.,2.8*,1.6*,.,.
SMILES,H69AR growth 86K,HCT116 bCat-KO,HCT116 PTEN-null,HUVEC prolif 384,Fibroblast inh
O=C(c1c(F)c(F)c(F)c(F)c1F)N1CCN(c2cccc(C(F)(F)F)c2)CC1,28.9*,13.0,18.1,35.9,67.1
O=C(CCl)Nc1ccccc1Sc1ccc(Cl)cc1,.,2.1*,2.5*,.,.
CCc1ccc(-c2nc(CN3CCC(C(=O)NCCc4ccc(OC)c(OC)c4)CC3)c(C)o2)cc1,69.3,2.0*,15.4,55.4,89.5
COc1cccc(C2=NOC(C(=O)Nc3cc(C)nn3-c3ccccc3)C2)c1OC (stereo not drawn),32.4*,56.7,53.5,75.5,90.3
COc1cc(C(=O)O/N=C2/C=CC(=O)C(C)=C2C)cc(OC)c1OC,.,18.3,2.5*,.,.
COc1ccccc1-c1cc(C(F)(F)F)nc(S(=O)(=O)CCCC(=O)NC(C)C)n1,.,6.0*,4.0,.,.

# Bioassay records: PubChem, SRMLSC
